The record followed here is ChEMBL document CHEMBL4613238, “Synthesis and biological activity of thieno[3,2-d]pyrimidines as potent JAK3 inhibitors for the treatment of idiopathic pulmonary fibrosis” (Bioorg Med Chem, 2020).

Assay [1] has as its system Mus musculus. Description: Antifibrotic activity against bleomycin-induced pulmonary fibrosis C57BL/6J mouse model assessed as reduction in IL17A expression in plasma at 30 to 60 mg/kg, po administered via gavage qd for 14 days at 3 days post bleomycin challenge by FACSCalibur flow cytometry. The class given is functional, organism-based. In outline:
(§1)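 Female C57BL/6J mice (5‒6 weeks, 20‒25 g) were given 33 μg bleomycin intratracheally in saline under isoflurane. From day 3 they received oral gavage once daily for 14 days, with saline containing 1.4% DMSO as vehicle; n=8 per group. Vena cava blood was heparinized and spun at 3000 rpm for 10 min, and plasma was stored at −20 °C. IL-6, IL-17A and TNF-α were measured by flow cytometry; mean ± SEM.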

In assay [2] the test system is Mus musculus. The assay can be described thus: Antifibrotic activity against bleomycin-induced pulmonary fibrosis C57BL/6J mouse model assessed as reduction in TNF-alpha expression in plasma at 30 to 60 mg/kg, po administered via gavage qd for 14 days at 3 days post bleomycin challenge by FACSCalibur flow cytometry. The assay is classed as functional, organism-based. In outline:
as §1

Assay [3] has as its system Mus musculus. Description: Antifibrotic activity against bleomycin-induced pulmonary fibrosis C57BL/6J mouse model assessed as reduction in collagen deposition by measuring hydroxyproline content in lungs at 60 mg/kg, po administered via gavage qd for 14 days at 3 days post bleomycin challenge by hydroxyproline assay. The assay is classed as functional, organism-based. In short, it runs like this: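 Bleomycin model in female C57BL/6J mice: 33 μg intratracheal, then daily oral dosing for 14 days beginning on day 3, vehicle saline with 1.4% DMSO, n=8. Lungs were perfused with saline and lavaged with PBS/1 mM EDTA. The left lobe was assayed for hydroxyproline with a kit by absorbance at 550 nm; mean ± SEM.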

Assay [4] concerns Mus musculus. Description: Antifibrotic activity against bleomycin-induced pulmonary fibrosis C57BL/6J mouse model assessed as reduction in IL6 expression in plasma at 30 to 60 mg/kg, po administered via gavage qd for 14 days at 3 days post bleomycin challenge by FACSCalibur flow cytometry. The class given is functional, organism-based. In short, it runs like this: as §1
A general note: Flow cytometry measures light scatter and fluorescence of single cells or particles in a stream.

The subject of assay [5] is Mus musculus. Description: Antifibrotic activity against bleomycin-induced pulmonary fibrosis C57BL/6J mouse model assessed as reduction in oxidative stress by measuring reduction in MDA level in plasma at 60 mg/kg, po administered via gavage qd for 14 days at 3 days post bleomycin challenge. The class given is functional, organism-based. In outline:
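After 33 μg intratracheal bleomycin, female C57BL/6J mice were gavaged once daily for 14 days from day 3 (vehicle saline, 1.4% DMSO; n=8). MDA was measured in heparinized plasma with a kit by absorbance at 532 nm; mean ± SEM.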

Assay [6] relates to Mus musculus. Description: Antifibrotic activity against bleomycin-induced pulmonary fibrosis C57BL/6J mouse model assessed as reduction in lung coefficient at 30 to 60 mg/kg, po administered via gavage qd for 14 days at 3 days post bleomycin challenge. The class given is functional, organism-based. In outline: (§2)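 Bleomycin was given intratracheally (33 μg) to female C57BL/6J mice, 5‒6 weeks old. Daily oral gavage followed for 14 days from day 3, with 1.4% DMSO saline vehicle; n=8 per group. Fresh lungs were weighed and lung index was calculated as lung weight/body weight × 100.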

The test system of assay [7] is Mus musculus. The assay can be described thus: Antifibrotic activity against bleomycin-induced pulmonary fibrosis C57BL/6J mouse model assessed as reduction in alveolar septal swelling at 60 mg/kg, po administered via gavage qd for 14 days at 3 days post bleomycin challenge by hematoxylin and eosin staining based light microscopic analysis. The class given is functional, organism-based. In outline:
(§3)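 Intratracheal bleomycin (33 μg) was given to female C57BL/6J mice. Oral gavage started 3 days later and continued once daily for 14 days, with 1.4% DMSO saline as vehicle; n=8. Lungs were formalin-fixed for 24 h and paraffin-embedded. 5 μm sections were H&E-stained and examined by light microscopy at 200×.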

The test system of assay [8] is Mus musculus. The assay can be described thus: Antifibrotic activity against bleomycin-induced pulmonary fibrosis C57BL/6J mouse model assessed as reduction in IL6 expression in plasma at 60 mg/kg, po administered via gavage qd for 14 days at 3 days post bleomycin challenge by FACSCalibur flow cytometry. The class given is functional, organism-based. In outline: as §1

Assay [9] has as its system Mus musculus. The assay can be described thus: Antifibrotic activity against bleomycin-induced pulmonary fibrosis C57BL/6J mouse model assessed as reduction in TNF-alpha expression in plasma at 60 mg/kg, po administered via gavage qd for 14 days at 3 days post bleomycin challenge by FACSCalibur flow cytometry. The class given is functional, organism-based. In short, it runs like this:
as §1

The subject of assay [10] is Mus musculus. Description: Antifibrotic activity against bleomycin-induced pulmonary fibrosis C57BL/6J mouse model assessed as reduction in IL17A expression in plasma at 60 mg/kg, po administered via gavage qd for 14 days at 3 days post bleomycin challenge by FACSCalibur flow cytometry. The class given is functional, organism-based. In outline: as §1
In assay [11] the test system is Mus musculus. The assay can be described thus: Antifibrotic activity against bleomycin-induced pulmonary fibrosis C57BL/6J mouse model assessed as reduction in lung coefficient at 60 mg/kg, po administered via gavage qd for 14 days at 3 days post bleomycin challenge. The assay is classed as functional, organism-based. In short, it runs like this:
as §2

The target in assay [12] is T1, Tyrosine-protein kinase JAK3 (Homo sapiens, UniProt P52333).
T1 sequence (P52333 whole entry): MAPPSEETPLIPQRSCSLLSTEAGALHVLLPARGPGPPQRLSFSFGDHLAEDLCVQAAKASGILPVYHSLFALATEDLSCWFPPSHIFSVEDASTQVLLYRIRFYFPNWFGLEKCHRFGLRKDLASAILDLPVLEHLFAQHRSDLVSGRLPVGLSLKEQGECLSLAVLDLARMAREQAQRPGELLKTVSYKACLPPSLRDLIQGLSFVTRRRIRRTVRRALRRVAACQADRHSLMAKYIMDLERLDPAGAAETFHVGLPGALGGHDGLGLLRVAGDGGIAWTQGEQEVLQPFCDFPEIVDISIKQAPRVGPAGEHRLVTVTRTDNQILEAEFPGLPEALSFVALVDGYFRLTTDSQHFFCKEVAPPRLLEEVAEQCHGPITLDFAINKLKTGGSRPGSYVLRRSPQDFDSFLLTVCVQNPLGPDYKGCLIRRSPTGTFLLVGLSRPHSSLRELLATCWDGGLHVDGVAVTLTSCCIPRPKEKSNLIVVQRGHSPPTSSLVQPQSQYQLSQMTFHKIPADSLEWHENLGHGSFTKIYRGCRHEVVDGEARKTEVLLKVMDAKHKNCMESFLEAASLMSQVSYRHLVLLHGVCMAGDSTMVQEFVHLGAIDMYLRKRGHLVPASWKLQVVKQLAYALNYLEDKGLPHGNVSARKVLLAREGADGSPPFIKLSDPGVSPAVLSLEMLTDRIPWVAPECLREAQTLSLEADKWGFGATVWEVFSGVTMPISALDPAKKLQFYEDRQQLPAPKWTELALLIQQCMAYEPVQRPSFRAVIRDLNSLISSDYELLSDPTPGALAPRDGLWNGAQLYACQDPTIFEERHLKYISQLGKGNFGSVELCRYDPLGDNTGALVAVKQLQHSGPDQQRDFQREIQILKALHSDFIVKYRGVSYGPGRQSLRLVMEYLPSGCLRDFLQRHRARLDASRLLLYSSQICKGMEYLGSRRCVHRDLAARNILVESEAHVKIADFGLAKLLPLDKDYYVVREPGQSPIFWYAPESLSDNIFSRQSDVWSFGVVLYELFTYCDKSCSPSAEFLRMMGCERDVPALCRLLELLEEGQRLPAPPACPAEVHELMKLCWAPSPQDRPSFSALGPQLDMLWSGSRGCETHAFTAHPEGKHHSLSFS
The assay can be described thus: Inhibition of recombinant human N-terminal GST-tagged JAK3 (781 to end residues) expressed in baculovirus infected Sf9 cells using poly (Glu,Tyr) 4:1 as substrate incubated for 60 mins in presence of ATP by ADP-Glo kinase assay. In outline: (§4)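 ADP-Glo luminescent assay run at compound concentrations of 0.1, 1, 10, 100 and 1000 nM. The kinase reaction ran in 1× kinase buffer for 60 min at room temperature. ADP-Glo reagent was then added to stop the reaction and deplete ATP (40 min, RT), followed by detection reagent (30 min, RT) and a luminescence read. IC50s came from curve fitting; means of three experiments.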
(ADP-Glo first removes unused ATP, then detects ADP through luciferase.)

In assay [13] the target is Tyrosine-protein kinase BTK (Homo sapiens, UniProt Q06187). Description: Inhibition of BTK (unknown origin) by ADP-Glo kinase assay. In outline:
as §4

Assay [14] can be described thus: Cytotoxicity against human NHBE cells assessed as reduction in cell viability by CCK8 assay. The class given is cell-based. In short, it runs like this:
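Human bronchial epithelial (HBE) cells were tested for growth inhibition by CCK-8 assay. IC50 values are means of three separate experiments.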
For orientation: Tetrazolium dyes change colour on reduction, which living cells bring about.

Assay [15] relates to Mus musculus. Description: Antifibrotic activity against po dosed bleomycin-induced pulmonary fibrosis C57BL/6J mouse model assessed as reduction in alveolar septal swelling administered via gavage qd for 14 days at 3 days post bleomycin challenge by hematoxylin and eosin staining based light microscopic analysis. The class given is functional, organism-based. In outline: as §3

The subject of assay [16] is Mus musculus. Description: Antifibrotic activity against bleomycin-induced pulmonary fibrosis C57BL/6J mouse model assessed as reduction in alveolar septal swelling at 30 to 60 mg/kg, po administered via gavage qd for 14 days at 3 days post bleomycin challenge by hematoxylin and eosin staining based light microscopic analysis. The assay is classed as functional, organism-based. In short, it runs like this:
as §3

Assay [17] relates to Mus musculus. Description: Antifibrotic activity against bleomycin-induced pulmonary fibrosis C57BL/6J mouse model assessed as reduction in collagen deposition in lungs at 60 mg/kg, po administered via gavage qd for 14 days at 3 days post bleomycin challenge by Masson's Trichrome staining analysis. The class given is functional, organism-based. In outline:
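Female C57BL/6J mice received 33 μg intratracheal bleomycin, then once-daily gavage for 14 days from day 3 (1.4% DMSO saline vehicle; n=8). Lungs were fixed in formalin for 24 h and paraffin-embedded. 5 μm sections were stained with Masson's trichrome and viewed by light microscopy at 200×.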

Assay [18] concerns Mus musculus. The assay can be described thus: Antifibrotic activity against bleomycin-induced pulmonary fibrosis C57BL/6J mouse model assessed as reduction in air-sacculitis at 30 to 60 mg/kg, po administered via gavage qd for 14 days at 3 days post bleomycin challenge by hematoxylin and eosin staining based light microscopic analysis. The class given is functional, organism-based. In short, it runs like this: as §3

Activity calls are given as the source filed them. No cut-off for these calls is given here.

By IC50 is commonly meant the concentration at which inhibition is half-maximal.

Tyrosine-protein kinase BTK, sequence (Q06187 whole entry): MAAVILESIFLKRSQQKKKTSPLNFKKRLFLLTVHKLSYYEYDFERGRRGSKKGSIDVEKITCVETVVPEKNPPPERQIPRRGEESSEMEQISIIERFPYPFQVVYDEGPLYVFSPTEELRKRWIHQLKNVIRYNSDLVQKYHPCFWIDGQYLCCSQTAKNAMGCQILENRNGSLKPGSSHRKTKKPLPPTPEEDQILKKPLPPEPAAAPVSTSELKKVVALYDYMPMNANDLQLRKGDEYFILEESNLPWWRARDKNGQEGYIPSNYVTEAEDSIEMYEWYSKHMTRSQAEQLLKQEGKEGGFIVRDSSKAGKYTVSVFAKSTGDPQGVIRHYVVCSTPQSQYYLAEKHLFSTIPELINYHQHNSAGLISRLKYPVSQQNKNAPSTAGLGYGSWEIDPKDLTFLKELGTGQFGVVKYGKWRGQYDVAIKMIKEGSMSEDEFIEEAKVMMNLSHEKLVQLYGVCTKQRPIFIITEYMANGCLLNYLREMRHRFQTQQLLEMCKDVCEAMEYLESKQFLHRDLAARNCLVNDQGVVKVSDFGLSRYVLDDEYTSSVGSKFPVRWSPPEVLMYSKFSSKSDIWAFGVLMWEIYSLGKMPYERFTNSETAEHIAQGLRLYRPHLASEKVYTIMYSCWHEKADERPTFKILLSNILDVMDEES

For `COC(=O)c1ccc2c(c1)NC(=O)/C2=C(\Nc1ccc(N(C)C(=O)CN2CCN(C)CC2)cc1)c1ccccc1`, the outcome in the assay with Mus musculus [1], in the assay with Mus musculus [2], in the assay with Mus musculus [3], in the assay with Mus musculus [4], in the assay with Mus musculus [5] and in the assay with Mus musculus [6] was Active. The result in the assay on Mus musculus [7] was Active.
As to `COc1cc2ncnc(Nc3ccc(F)c(Cl)c3)c2cc1OCCCN1CCOCC1`, the outcome in the assay with Mus musculus [8], in the assay with Mus musculus [9], in the assay with Mus musculus [10], with Mus musculus [5], in the assay on Mus musculus [11] and in the assay with Mus musculus [7] was Active.
On to `C=CC(=O)Nc1cccc(Nc2nc(Nc3ccc(OCCOC)cc3)ncc2F)c1` [SPEBRUTINIB], for which the IC50 in assay [12] is 66.5 nM.
In the case of `C=CC(=O)Nc1cccc(Nc2nc(Nc3ccc(CN4CCOCC4)cc3)nc3ccsc23)c1`, the IC50 was more than 100 nM in [13], 8270 nM in [14] and 59.4 nM in [12].
For `C=CC(=O)Nc1cccc(Oc2nc(Nc3ccc(OCCCN4CCOCC4)c(Cl)c3)nc3ccsc23)c1`, the outcome in the assay with Mus musculus [1], with Mus musculus [2], in the assay on Mus musculus [16], with Mus musculus [17], in the assay with Mus musculus [3] and in the assay on Mus musculus [4] was Active. Also, the result in the assay on Mus musculus [5], with Mus musculus [6] and in the assay with Mus musculus [18] was Active. The Activity result with Mus musculus [15] was “Dose-dependent effect”. Moreover, the IC50 in [13] was not below 62.4 nM; in [14], 39000 nM; in assay [12], 1.38 nM.
